Laboratory results as given in ChEMBL document CHEMBL1124180, “Asymmetric synthesis and properties of the enantiomers of the antibacterial agent 7-(3-aminopyrrolidin-1-yl)-1-(2,4-difluorophenyl)-1,4-dihydro-6- fluoro-4-oxo-1,8-naphthyridine-3-carboxylic acid hydrochloride” (J Med Chem, 1988).

Key:
Type in all cases: functional
[1] = tested on: Staphylococcus epidermidis; assay: In vitro activity against Staphylococcus epidermidis (3519)
Method in brief: (§1)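 MIC determined by agar dilution on brain-heart infusion agar under aerobic conditions.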

Escherichia coli [2] = assay: In vitro activity against Escherichia coli (KNK437)
Method in brief: (§2)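 MIC for aerobic bacteria, measured on brain-heart infusion agar.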

Klebsiella aerogenes = assay: In vitro activity against Enterobacter aerogenes (ATCC 13048).; method in brief: as §1
Bacteroides fragilis [3] = assay: In vitro activity against Bacteroides fragilis (SFM2906A)
Method in brief: (§3)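 MIC determined under anaerobic conditions on Wilkins-Chalgren agar.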

Acinetobacter sp. = assay: In vitro activity against Acinetobacter sp.(CMX 669).; method in brief: as §1
Cutibacterium acnes = assay: In vitro activity against Propionibacterium acnes (132); method in brief: as §3
Pseudomonas aeruginosa [4] = assay: In vitro activity against Pseudomonas aeruginosa (BMH10); method in brief: as §1
Clostridioides difficile [5] = assay: In vitro activity against Clostridium difficile (ATCC 17857)
Staphylococcus aureus [6] = assay: In vitro activity against Staphylococcus aureus(CMX 686B); method in brief: as §1
Bacteroides fragilis [7] = assay: In vitro activity against Bacteroides fragilis (105AT25285); method in brief: as §3
Staphylococcus aureus [8] = assay: In vitro activity against Staphylococcus aureus(CMX 503A); method in brief: as §1
Escherichia coli [9] = assay: In vitro activity against Escherichia coli (DC-2); method in brief: as §2
Staphylococcus aureus [10] = assay: In vitro activity against Staphylococcus aureus(45); method in brief: as §1
Parvimonas micra = assay: In vitro activity against Peptostreptococcus micros (ATCC 33270).; method in brief: as §3
Bacteroides fragilis [11] = assay: In vitro activity against Bacteroides fragilis (SFM2929-1); method in brief: as §3
Streptococcus pyogenes [12] = assay: In vitro activity against Streptococcus pyogenes(930 CONST).; method in brief: as §1
Klebsiella pneumoniae = assay: In vitro activity against Klebsiella pneumoniae (ATCC 8045).; method in brief: as §1
Staphylococcus aureus [13] = assay: In vitro activity against Staphylococcus aureus(CMX 553); method in brief: as §1
[14] = tested on: Bacteroides thetaiotaomicron; assay: In vitro activity against Bacteroides thetaiotaomicron (106); method in brief: as §3
Streptococcus agalactiae = assay: In vitro activity against Streptococcus agalactiae (CMX 508).; method in brief: as §1
[15] = tested on: Peptostreptococcus anaerobius; assay: In vitro activity against Peptostreptococcus anaerobius (ATCC 27337); method in brief: as §3
Phocaeicola vulgatus [16] = assay: In vitro activity against Bacteroides vulgatus(792); method in brief: as §3
[17] = tested on: Peptoniphilus asaccharolyticus; assay: In vitro activity against Peptococcus asaccharolyticus (ATCC 14963).; method in brief: as §3
Pseudomonas aeruginosa [18] = assay: In vitro activity against Pseudomonas aeruginosa (K799/WT).; method in brief: as §1
Fusobacterium = assay: In vitro activity against Fusobacterium sp.(GS-10); method in brief: as §3
[19] = tested on: Bacteroides thetaiotaomicron; assay: In vitro activity against Bacteroides thetaiotaomicron (SFM2975-2); method in brief: as §3
Clostridium perfringens [20] = assay: In vitro activity against Clostridium perfringens (788)
Phocaeicola vulgatus [21] = assay: In vitro activity against Bacteroides vulgatus(SFBC 2375); method in brief: as §3
Staphylococcus aureus [22] = assay: In vitro activity against Staphylococcus aureus (A5177); method in brief: as §1
Micrococcus luteus [23] = assay: In vitro activity against Micrococcus luteus (ATCC 9341); method in brief: as §1
[24] = tested on: Bacteroides thetaiotaomicron; assay: In vitro activity against thetaiotaomicron (ATCC 29741)
Method in brief: (§4)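 Anaerobic MICs measured by agar dilution on Wilkins-Chalgren agar.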

Bacteroides fragilis [25] = assay: In vitro activity against Bacteroides fragilis (SFM2975-7); method in brief: as §3
[26] = tested on: Bacteroides thetaiotaomicron; assay: In vitro activity against Bacteroides thetaiotaomicron (ATCC 29742); method in brief: as §3
Prevotella disiens = assay: In vitro activity against Bacteroides disiens (ATCC 29426); method in brief: as §3
Micrococcus luteus [27] = assay: In vitro activity against Micrococcus luteus (ATCC 4698); method in brief: as §1
Bacteroides fragilis [28] = assay: In vitro activity against Bacteroides fragilis (UC-2); method in brief: as §3
Streptococcus pyogenes [29] = assay: In vitro activity against Streptococcus pyogenes (2548 INDUC).; method in brief: as §1
Clostridioides difficile [30] = assay: In vitro activity against Clostridium difficile (ATCC 9689)
Fusobacterium nucleatum = assay: In vitro activity against Fusobacterium nucleatum (ATCC 25586); method in brief: as §3
Bacteroides fragilis [31] = assay: In vitro activity against Bacteroides fragilis (784); method in brief: as §3
Veillonella parvula = assay: In vitro activity against Veillonella parvula (ATCC 10790); method in brief: as §4
Enterococcus faecium = assay: In vitro activity against Enterococcus faecium (ATCC 8043).; method in brief: as §1
Peptostreptococcus = assay: In vitro activity against Peptostreptococcus sp.(TB-11)
Method in brief: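 MIC for anaerobic bacteria, measured on Wilkins-Chalgren agar.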

Clostridium perfringens [32] = assay: In vitro activity against Clostridium perfringens (104AT13124)
Burkholderia cepacia = assay: In vitro activity against Pseudomonas cepacia (296I); method in brief: as §1
Escherichia coli [33] = assay: In vitro activity against Escherichia coli Juhl; method in brief: as §2
Hoylesella loescheii = assay: In vitro activity against Bacteroides loescheii (ATCC 15930).; method in brief: as §3
Providencia stuartii = assay: In vitro activity against Providencia stuartii (CMX 640); method in brief: as §1
Escherichia coli [34] = assay: In vitro activity against Escherichia coli (SS).; method in brief: as §2
Staphylococcus aureus [35] = assay: In vitro activity against Staphylococcus aureus(ATCC 6538P); method in brief: as §1
Pseudomonas aeruginosa [36] = assay: In vitro activity against Pseudomonas aeruginosa (A5007).; method in brief: as §1
Clostridium perfringens [37] = assay: In vitro activity against Clostridium perfringens (SFBC 2026)
[38] = tested on: Prevotella melaninogenica; assay: In vitro activity against Bacteroides melaninogenicus (ATCC 25845).; method in brief: as §3
Streptococcus equinus = assay: In vitro activity against Streptococcus bovis (A5169).; method in brief: as §1
Streptococcus pyogenes [39] = assay: In vitro activity against Streptococcus pyogenes (EES61); method in brief: as §1
Prevotella bivia = assay: In vitro activity against t Bacteroides bivius(B 6140); method in brief: as §4
Thomasclavelia ramosa = assay: In vitro activity against Clostridium romosum (7)
Escherichia coli [40] = assay: In vitro activity against Escherichia coli (H560); method in brief: as §2
Staphylococcus aureus [41] = assay: In vitro activity against Staphylococcus aureus(45 RAR2); method in brief: as §1
Finegoldia magna = assay: In vitro activity against Peptococcus magnus (ATCC 29328); method in brief: as §3

Cl.N[C@@H]1CCN(c2nc3c(cc2F)c(=O)c(C(=O)O)cn3-c2ccc(F)cc2F)C1
MIC [1]: 0.1 µg/mL
MIC (Escherichia coli [2]): 0.39 µg/mL
MIC (Klebsiella aerogenes): 0.2 µg/mL
MIC (Bacteroides fragilis [3]): 2 µg/mL
MIC (Acinetobacter sp.): 0.1 µg/mL
MIC (Cutibacterium acnes): 1 µg/mL
MIC (Pseudomonas aeruginosa [4]): 0.2 µg/mL
MIC (Clostridioides difficile [5]): 4 µg/mL
MIC (Staphylococcus aureus [6]): 0.05 µg/mL
MIC (Bacteroides fragilis [7]): 2 µg/mL
MIC (Staphylococcus aureus [8]): 0.1 µg/mL
MIC (Escherichia coli [9]): 0.39 µg/mL
MIC (Staphylococcus aureus [10]): 0.1 µg/mL
MIC (Parvimonas micra): 0.12 µg/mL
MIC (Bacteroides fragilis [11]): 2 µg/mL
MIC (Streptococcus pyogenes [12]): 0.39 µg/mL
MIC (Klebsiella pneumoniae): 0.05 µg/mL
MIC (Staphylococcus aureus [13]): 0.1 µg/mL
MIC [14]: 8 µg/mL
MIC (Streptococcus agalactiae): 0.39 µg/mL
MIC [15]: 0.5 µg/mL
MIC (Phocaeicola vulgatus [16]): 2 µg/mL
MIC [17]: 0.25 µg/mL
MIC (Pseudomonas aeruginosa [18]): 0.39 µg/mL
MIC (Fusobacterium): 2 µg/mL
MIC [19]: 4 µg/mL
MIC (Clostridium perfringens [20]): 0.25 µg/mL
MIC (Phocaeicola vulgatus [21]): 1 µg/mL
MIC (Staphylococcus aureus [22]): 0.1 µg/mL
MIC (Micrococcus luteus [23]): 3.1 µg/mL
MIC [24]: 8 µg/mL
MIC (Bacteroides fragilis [25]): 4 µg/mL
MIC [26]: 8 µg/mL
MIC (Prevotella disiens): 2 µg/mL
MIC (Micrococcus luteus [27]): 1.56 µg/mL
MIC (Bacteroides fragilis [28]): 2 µg/mL
MIC (Streptococcus pyogenes [29]): 0.2 µg/mL
MIC (Clostridioides difficile [30]): 4 µg/mL
MIC (Fusobacterium nucleatum): 2 µg/mL
MIC (Bacteroides fragilis [31]): 2 µg/mL
MIC (Veillonella parvula): 0.5 µg/mL
MIC (Enterococcus faecium): 0.39 µg/mL
MIC (Peptostreptococcus): 0.5 µg/mL
MIC (Clostridium perfringens [32]): 0.25 µg/mL
MIC (Burkholderia cepacia): 6.2 µg/mL
MIC (Escherichia coli [33]): 0.05 µg/mL
MIC (Hoylesella loescheii): 4 µg/mL
MIC (Providencia stuartii): 1.56 µg/mL
MIC (Escherichia coli [34]): 0.01 µg/mL
MIC (Staphylococcus aureus [35]): 0.05 µg/mL
MIC (Pseudomonas aeruginosa [36]): 0.39 µg/mL
MIC (Clostridium perfringens [37]): 0.25 µg/mL
MIC [38]: 1 µg/mL
MIC (Streptococcus equinus): 0.39 µg/mL
MIC (Streptococcus pyogenes [39]): 0.39 µg/mL
MIC (Prevotella bivia): 2 µg/mL
MIC (Thomasclavelia ramosa): 2 µg/mL
MIC (Escherichia coli [40]): 0.05 µg/mL
MIC (Staphylococcus aureus [41]): 0.1 µg/mL
MIC (Finegoldia magna): 0.5 µg/mL
